Converted amounts (≈) assume the structure as drawn.
Assays:
Type in all cases: functional
[1] = system: Streptococcus pyogenes; assay: Protective dose against Streptococcus pyogenes bacteria; details: read-out: PD50
Procedure, shortened: (§1)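 Acute lethal systemic infection model in female Charles River CD-1 mice. The value is the median protective dose (PD50, mg/kg), defined as the dose needed to protect 50% of mice from the lethal infection.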

[2] = system: Enterobacter cloacae; assay: Antibacterial activity was determined against Gram-negative Enterobacter cloacae HA2646 bacteria
Procedure, shortened: (§2)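 MICs, in micrograms per milliliter, were determined by standard microtitration (microdilution) techniques against each listed Gram-negative and Gram-positive strain.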

[3] = system: Streptococcus pyogenes; assay: Antibacterial activity was determined against Gram-positive Streptococcus pyogenes C203 bacteria; procedure, shortened: as §2
[4] = system: Escherichia coli; assay: Gyrase-drug induced cleavage against Escherichia coli
Procedure, shortened: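 Compounds were tested for induction of DNA gyrase-mediated cleavage. The value is the minimum drug concentration giving linear DNA at an intensity matching that produced by oxolinic acid at 10 μg/mL.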

[5] = system: Staphylococcus aureus; assay: Antibacterial activity was determined against Gram-positive Staphylococcus aureus UC-76 bacteria; details: in the assay text read “Gram-positive” for “Gram-negative”; procedure, shortened: as §2
[6] = system: Klebsiella pneumoniae; assay: Antibacterial activity was determined against Gram-negative Klebsiella pneumoniae MGH-2 bacteria; procedure, shortened: as §2
[7] = system: Streptococcus pneumoniae; assay: Antibacterial activity was determined against Gram-positive Streptococcus pneumoniae SV-1 bacteria; procedure, shortened: as §2
[8] = system: Enterococcus faecalis; assay: Antibacterial activity was determined against Gram-positive Streptococcus faecalis MGH-2 bacteria; procedure, shortened: as §2
[9] = system: Escherichia coli; assay: Protective dose against Escherichia coli H560 bacteria; details: read-out: PD50; procedure, shortened: as §1
[10] = system: Escherichia coli; assay: Antibacterial activity was determined against Gram-negative Escherichia coli Vogel bacteria; procedure, shortened: as §2
[11] = system: Staphylococcus aureus; assay: Antibacterial activity was determined against Gram-positive Staphylococcus aureus H228 bacteria; details: in the assay text read “Gram-positive” for “Gram-negative”; procedure, shortened: as §2
[12] = system: Providencia rettgeri; assay: Antibacterial activity was determined against Gram-negative Providencia rettgeri H1771 bacteria; procedure, shortened: as §2
[13] = system: Pseudomonas aeruginosa; assay: Antibacterial activity was determined against Gram-negative Pseudomonas aeruginosa UI-18 bacteria; procedure, shortened: as §2
[14] = system: Streptococcus pneumoniae; assay: Protective dose against Streptococcus pneumoniae bacteria; details: read-out: PD50; procedure, shortened: as §1
[15] = system: Escherichia coli; assay: Antibacterial activity was determined against Gram-negative Escherichia coli H560 bacteria; procedure, shortened: as §2
[16] = system: Streptococcus pneumoniae; assay: Protective dose against Streptococcus pneumonia bacteria; details: read-out: PD50; procedure, shortened: as §1

| Compound | ED50 [1] | MIC [2] | MIC [3] | MEC [4] | MIC [5] | MIC [6] | MIC [7] | MIC [8] | ED50 [9] | MIC [10] | MIC [11] | MIC [12] | MIC [13] | ED50 [14] | MIC [15] | ED50 [16] |
| --- | --- | --- | --- | --- | --- | --- | --- | --- | --- | --- | --- | --- | --- | --- | --- | --- |
| NCC1CN(c2c(F)cc3c(=O)c(C(=O)O)cn(C4CC4)c3c2F)CC1c1ccccc1 (stereo not drawn) | 11 mg/kg | 0.2 µg/mL (≈ 0.455 µM) | 0.013 µg/mL (≈ 0.0296 µM) | 2.62 µg/mL | 0.006 µg/mL (≈ 0.0137 µM) | 0.1 µg/mL (≈ 0.228 µM) | 0.006 µg/mL (≈ 0.0137 µM) | 0.013 µg/mL (≈ 0.0296 µM) | 27 mg/kg | 0.1 µg/mL (≈ 0.228 µM) | 0.013 µg/mL (≈ 0.0296 µM) | 0.4 µg/mL (≈ 0.91 µM) | 1.6 µg/mL (≈ 3.64 µM) | 25 mg/kg | 0.013 µg/mL (≈ 0.0296 µM) | – |
| NCC1CCN(c2c(F)cc3c(=O)c(C(=O)O)cn(C4CC4)c3c2F)C1 (stereo not drawn) | 4 mg/kg | 0.05 µg/mL (≈ 0.138 µM) | 0.013 µg/mL (≈ 0.0358 µM) | 0.25 µg/mL | 0.003 µg/mL (≈ 0.00826 µM) | 0.05 µg/mL (≈ 0.138 µM) | 0.006 µg/mL (≈ 0.0165 µM) | 0.025 µg/mL (≈ 0.0688 µM) | 6 mg/kg | 0.025 µg/mL (≈ 0.0688 µM) | 0.025 µg/mL (≈ 0.0688 µM) | 0.1 µg/mL (≈ 0.275 µM) | 0.2 µg/mL (≈ 0.55 µM) | – | 0.006 µg/mL (≈ 0.0165 µM) | 10 mg/kg |
| NC1CCN(c2c(F)cc3c(=O)c(C(=O)O)cn(C4CC4)c3c2F)C1 (stereo not drawn) | 7.5 mg/kg | 0.025 µg/mL (≈ 0.0716 µM) | 0.05 µg/mL (≈ 0.143 µM) | 0.1 µg/mL | 0.025 µg/mL (≈ 0.0716 µM) | 0.025 µg/mL (≈ 0.0716 µM) | 0.05 µg/mL (≈ 0.143 µM) | 0.05 µg/mL (≈ 0.143 µM) | 1 mg/kg | 0.013 µg/mL (≈ 0.0372 µM) | 0.05 µg/mL (≈ 0.143 µM) | 0.05 µg/mL (≈ 0.143 µM) | 0.1 µg/mL (≈ 0.286 µM) | – | 0.006 µg/mL (≈ 0.0172 µM) | 15 mg/kg |
| NCC1(c2ccccc2)CCN(c2c(F)cc3c(=O)c(C(=O)O)cn(C4CC4)c3c2F)C1 (stereo not drawn) | 21 mg/kg | 0.05 µg/mL (≈ 0.114 µM) | 0.05 µg/mL (≈ 0.114 µM) | 2.62 µg/mL | 0.013 µg/mL (≈ 0.0296 µM) | 0.1 µg/mL (≈ 0.228 µM) | 0.013 µg/mL (≈ 0.0296 µM) | 0.05 µg/mL (≈ 0.114 µM) | 14 mg/kg | 0.05 µg/mL (≈ 0.114 µM) | 0.025 µg/mL (≈ 0.0569 µM) | 0.2 µg/mL (≈ 0.455 µM) | 0.8 µg/mL (≈ 1.82 µM) | – | 0.013 µg/mL (≈ 0.0296 µM) | – |
| CN(C)CC1(c2ccccc2)CCN(c2c(F)cc3c(=O)c(C(=O)O)cn(C4CC4)c3c2F)C1 (stereo not drawn) | – | 0.05 µg/mL (≈ 0.107 µM) | 0.025 µg/mL (≈ 0.0535 µM) | 2.62 µg/mL | 0.05 µg/mL (≈ 0.107 µM) | 0.1 µg/mL (≈ 0.214 µM) | 0.006 µg/mL (≈ 0.0128 µM) | 0.05 µg/mL (≈ 0.107 µM) | 50 mg/kg | 0.05 µg/mL (≈ 0.107 µM) | 0.05 µg/mL (≈ 0.107 µM) | 0.1 µg/mL (≈ 0.214 µM) | 0.4 µg/mL (≈ 0.856 µM) | – | 0.013 µg/mL (≈ 0.0278 µM) | – |
| NC1(c2ccccc2)CCN(c2c(F)cc3c(=O)c(C(=O)O)cn(C4CC4)c3c2F)C1 (stereo not drawn) | 12 mg/kg | 0.006 µg/mL (≈ 0.0141 µM) | 0.05 µg/mL (≈ 0.118 µM) | 0.55 µg/mL | 0.006 µg/mL (≈ 0.0141 µM) | 0.05 µg/mL (≈ 0.118 µM) | 0.013 µg/mL (≈ 0.0306 µM) | 0.05 µg/mL (≈ 0.118 µM) | 12 mg/kg | 0.025 µg/mL (≈ 0.0588 µM) | 0.013 µg/mL (≈ 0.0306 µM) | 0.05 µg/mL (≈ 0.118 µM) | 0.2 µg/mL (≈ 0.47 µM) | – | 0.013 µg/mL (≈ 0.0306 µM) | – |
| CCNCC1(c2ccccc2)CCN(c2c(F)cc3c(=O)c(C(=O)O)cn(C4CC4)c3c2F)C1 (stereo not drawn) | – | 0.8 µg/mL (≈ 1.71 µM) | 0.1 µg/mL (≈ 0.214 µM) | 2.62 µg/mL | 0.05 µg/mL (≈ 0.107 µM) | 0.8 µg/mL (≈ 1.71 µM) | 0.025 µg/mL (≈ 0.0535 µM) | 0.2 µg/mL (≈ 0.428 µM) | 37 mg/kg | 0.4 µg/mL (≈ 0.856 µM) | 0.1 µg/mL (≈ 0.214 µM) | 1.6 µg/mL (≈ 3.42 µM) | 3.1 µg/mL (≈ 6.63 µM) | – | 0.1 µg/mL (≈ 0.214 µM) | – |
| NC1CN(c2c(F)cc3c(=O)c(C(=O)O)cn(C4CC4)c3c2F)CC1c1ccccc1 (stereo not drawn) | – | 0.2 µg/mL (≈ 0.47 µM) | 0.1 µg/mL (≈ 0.235 µM) | 2.75 µg/mL | 0.025 µg/mL (≈ 0.0588 µM) | 0.2 µg/mL (≈ 0.47 µM) | 0.1 µg/mL (≈ 0.235 µM) | 0.1 µg/mL (≈ 0.235 µM) | – | 0.1 µg/mL (≈ 0.235 µM) | 0.05 µg/mL (≈ 0.118 µM) | 0.4 µg/mL (≈ 0.94 µM) | 1.6 µg/mL (≈ 3.76 µM) | – | 0.025 µg/mL (≈ 0.0588 µM) | – |
| CC1(CN)CCN(c2c(F)cc3c(=O)c(C(=O)O)cn(C4CC4)c3c2F)C1 (stereo not drawn) | 9 mg/kg | 0.025 µg/mL (≈ 0.0662 µM) | 0.025 µg/mL (≈ 0.0662 µM) | 2.62 µg/mL | 0.003 µg/mL (≈ 0.00795 µM) | 0.1 µg/mL (≈ 0.265 µM) | 0.006 µg/mL (≈ 0.0159 µM) | 0.013 µg/mL (≈ 0.0344 µM) | 2.1 mg/kg | 0.05 µg/mL (≈ 0.132 µM) | 0.013 µg/mL (≈ 0.0344 µM) | 0.2 µg/mL (≈ 0.53 µM) | 0.4 µg/mL (≈ 1.06 µM) | – | 0.013 µg/mL (≈ 0.0344 µM) | 5 mg/kg |
| CC1(N)CCN(c2c(F)cc3c(=O)c(C(=O)O)cn(C4CC4)c3c2F)C1 (stereo not drawn) | – | 0.2 µg/mL (≈ 0.55 µM) | 0.8 µg/mL (≈ 2.2 µM) | 0.8 µg/mL | 0.2 µg/mL (≈ 0.55 µM) | 0.4 µg/mL (≈ 1.1 µM) | 0.8 µg/mL (≈ 2.2 µM) | 1.6 µg/mL (≈ 4.4 µM) | – | 0.2 µg/mL (≈ 0.55 µM) | 0.8 µg/mL (≈ 2.2 µM) | 0.8 µg/mL (≈ 2.2 µM) | 3.1 µg/mL (≈ 8.53 µM) | – | 0.2 µg/mL (≈ 0.55 µM) | – |
